From PubChem BioAssay
An excerpt weighted towards active compounds, which were near 1.5% of everything screened.
CCR6 antagonist = CCR6 (human) receptor antagonism. CHO-K1 CCR6 PathHunter beta-arrestin, luminescence, CCL20-stimulated. P51684. AID 493098. hit rate 0.49% among 340,000. inhibition, % at 20 µM;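 active = compounds whose inhibition of the agonist-driven luminescence signal at 20 µM reaches about 50%, limit read from the data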;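 also: cells stimulated with CCL20 at 14 nM final; plate controls were DMSO with CCL20 for no effect and DMSO without agonist for full effect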
EBI2 antag = blocks human EBI2 receptor beta-arrestin signaling | P32249 | EBI2 beta-arrestin recruitment, luminescence, 7a,25-OHC stimulated | inhibition, % at 5 µM | hit rate 0.81% among 360,000; in the data active = inhibition above about 38%;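 also: enzyme fragment complementation signal reports receptor beta-arrestin coupling in cells; 0% = agonist plus DMSO wells and 100% = wells without agonist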
Target sequence (P32249 whole entry, looked up, the tested form may be a part): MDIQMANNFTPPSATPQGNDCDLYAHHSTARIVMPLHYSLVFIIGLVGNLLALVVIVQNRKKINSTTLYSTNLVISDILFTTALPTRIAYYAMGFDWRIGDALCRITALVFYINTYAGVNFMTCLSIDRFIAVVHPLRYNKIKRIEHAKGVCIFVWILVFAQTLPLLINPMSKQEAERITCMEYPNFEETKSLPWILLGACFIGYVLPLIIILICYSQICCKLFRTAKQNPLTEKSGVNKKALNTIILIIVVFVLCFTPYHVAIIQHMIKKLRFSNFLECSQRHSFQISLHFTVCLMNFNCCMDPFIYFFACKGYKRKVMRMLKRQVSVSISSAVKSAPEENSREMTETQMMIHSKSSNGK
APJ antag = blocks the human apelin receptor APJ | P35414 | CHO-K1 APJ beta-arrestin complementation, luminescence | inhibition, % at 20 µM | hit rate 0.32% among 330,000;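 active = inhibition above about 40% at 20 µM, limit read from the data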;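 also: cells challenged with 10 nM apelin-13 agonist together with compound; plate controls were apelin-13 plus DMSO wells for no effect and DMSO wells lacking apelin-13 for full effect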
CXCR6 block = CXCR6 (human) receptor inhibition | O00574 | CHO-K1 PathHunter CXCR6 beta-arrestin, luminescence | inhibition, % at 20 µM | hit rate 0.36% among 360,000 | AID 602244; in the data active = inhibition above about 34%, passing the limit was not always enough;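 also: antagonist mode with CXCL16 agonist at 10 nM final; 0% = 10 nM CXCL16 with DMSO and 100% = unstimulated wells without agonist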
APJ ag = activates the human apelin receptor APJ; CHO-K1 APJ PathHunter beta-arrestin, luminescence; 0% DMSO wells, 100% apelin; activation, % at 20 µM; hit rate 0.11% among 330,000; AID 2520;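 active = activation more than six SD over the plate average, tested at 20 µM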;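 also: 0% = DMSO alone and 100% = apelin-13 at 10 nM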
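system = engineered CHO-K1 APJ arrestin reporter cells | input = 1000 cells per well | timing = overnight seeding, 90 min compound at 25 °C, 1 h detection | measured by = enzyme-fragment complementation luminescence | read-out = beta-arrestin recruitment to APJ as agonist activity, luminescent signal | control set = negative DMSO alone, positive Apelin-13 at 10 nM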
EBI2 antag conf = confirmation of human EBI2 receptor antagonists; hit rate 29% among 2,400; EBI2 beta-arrestin luminescence, 7a,25-OHC antagonism; shares compounds with EBI2 antag; AID 651997; inhibition, % at 5 µM;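 active = inhibition of at least 50%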
EBI2 agonist = EBI2 agonism counter-screen | activation, % at 5 µM | EBI2-expressing cells, agonist mode, luminescence, 60 min; 0% vehicle, 100% 7α,25-dihydroxycholesterol control | shares compounds with EBI2 antag | 2,400 tested, under 10 active | AID 652000;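 active = activation of at least 50%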
bGal counter = inhibits E. coli beta-galactosidase, counter-screen for EBI2 antagonists; shares compounds with EBI2 antag; purified beta-galactosidase, luminescent Galacton Star, 15 min; inhibition, % at 5 µM; hit rate 1% among 2,400; AID 652176;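 active = replicate-average signal at least 3 plate SD below neutral wells, shown as high inhibition, flagging enzyme-inhibiting false positives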;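 also: 0% = DMSO wells with enzyme and 100% = wells lacking enzyme; higher means stronger loss of beta-gal luminescence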
* hit, by the source's call; . = no result shown.

SMILES	CCR6 antagonist	EBI2 antag	APJ antag	CXCR6 block	APJ ag	EBI2 antag conf	EBI2 agonist	bGal counter
CCCC(=O)Nc1ccc2c(c1)C(=O)N(C)C[C@@H](OC)[C@H](C)CN(Cc1ccc(-c3ccccn3)cc1)[C@@H](C)CO2	.	-3	.	.	.	.	.	.
O=C(Nc1cccc(F)c1)C1CCCN(C(=O)c2ccc(Cl)cc2)C1 (configuration not stated)	1	11	-2	6	0	.	.	.
Cc1ccccc1-n1c(C)cc(/C=C(\C#N)C(=O)NCC2CCCO2)c1C (configuration not stated)	-7	9	9	10	-3	.	.	.
O=C(CSc1nnc(COc2ccc(F)cc2)o1)N1c2ccccc2CCc2ccccc21	15	51*	6	16	1	24	0	7
Clc1cccc(-c2nnc(SC/C=C/c3ccccc3)n2Cc2ccco2)c1	16	45*	7	12	-6	35	-1	4
CCOc1ccc(NC(=O)Nc2cc(-c3ccccc3)sc2C(=O)OC)cc1	6	46*	-48	-4	-1	21	-1	-17
Nc1ccccc1-c1ccc([N+](=O)[O-])cc1	9	0	.	-4	.	.	.	.
CCCc1cc(=O)oc2cc(OCC(=O)N3CC[C@@]4(O)CCCC[C@H]4C3)ccc12	.	-3	.	-1	.	.	.	.
COc1ccc(NC(=O)c2ccc(OC(F)F)cc2)cc1Cl	15	46*	6	-4	-2	54*	-1	-11
Cc1[nH]c2ccccc2c1/C=N/NS(=O)(=O)c1ccccc1	2	1	-7	0	-1	.	.	.
O=C(Nc1nc(-c2cccs2)cs1)c1cccc(S(=O)(=O)N2CCCCCC2)c1	12	17	20	6	-4	.	.	.
FC(F)Oc1ccc(NC(=S)NCc2ccccc2)cc1	-6	-4	-17	0	0	.	.	.
CCn1cc(CN2CCC(n3nccc3NC(=O)c3ccc4c(c3)OCO4)CC2)c(C)n1	-9	6	-10	-2	-4	.	.	.
CS(=O)(=O)N1CCN(C(=O)COc2ccc3ccccc3c2)CC1	7	79*	-9	1	-1	46	1	5
Cc1ccc(-n2nnnc2-c2ccccc2Br)cc1	-1	38*	-5	2	0	45	-2	-17
COc1cccc(/C=N/Nc2ccc([N+](=O)[O-])cc2)c1O	35	15	15	12	-3	.	.	.
O=C(c1ccco1)N(Cc1cccc(Cl)c1)C1CCS(=O)(=O)C1 (configuration not stated)	23	-2	-8	1	2	.	.	.
O=C(Nc1cccc(C(F)(F)F)c1)c1csc([C@H]2C[C@H](O)[C@@H](CO)O2)n1	.	4	.	-1	.	.	.	.
CCN1CCN(C(=O)c2cc3cc(Cl)ccc3[nH]2)CC1	3	84*	13	-4	-5	67*	1	8
COc1ccc(CCNC(=S)N2CCN(S(=O)(=O)c3ccc(C)cc3)CC2)cc1	16	52*	14	1	7	43	1	0
FC(F)(F)c1ccc(Oc2ccc3cc(Br)ccc3c2)nc1	7	84*	2	-10	-1	48	1	7
Cn1ccnc1Sc1ccc(C(N)=O)cc1[N+](=O)[O-]	3	-2	-3	-8	0	.	.	.
COc1ccc(/C=N/NC(N)=S)cc1OC(=O)c1cccc2ccccc12	9	56*	1	9	11	5	2	3
O=C(/C=C/c1ccc(Cl)cc1)N1CCN(Cc2ccccc2)CC1	-1	97*	-3	0	0	89*	2	0
CCC(c1nnnn1Cc1ccccc1)N1CCN(C/C=C/c2ccccc2)CC1 (configuration not stated)	.	30	.	0	.	.	.	.
SMILES	CCR6 antagonist	EBI2 antag	APJ antag	CXCR6 block	APJ ag	EBI2 antag conf	EBI2 agonist	bGal counter
Cc1cccc(NC(=O)C2CCN(C(=O)c3ccc(Cl)cc3)CC2)n1	15	46*	17	16	-3	29	-1	6
N#Cc1ccc(C(=O)N2CCN(S(=O)(=O)c3ccc(Br)s3)CC2)cc1	1	66*	-5	-12	-3	32	1	8
CCCCN(CC)c1nc(-c2ccncc2)nc2ccccc12	6	-6	-9	-4	-1	.	.	.
COc1ccc(S(=O)(=O)N2CCN(C(=O)c3cc(C)on3)CC2)cc1	-1	-13	2	-6	0	.	.	.
COc1ccccc1NC(=O)CCC(=O)OCc1cccc([N+](=O)[O-])c1	3	-1	13	0	1	.	.	.
COc1ccc2[nH]c(C(=O)N3CCN(Cc4ccccc4)CC3)cc2c1OC	6	52*	16	-3	-5	17	0	-10
O=C1C=C(Nc2ccc(Cl)cc2)CC(c2ccccc2)C1 (configuration not stated)	16	70*	6	-2	-1	55*	0	8
CN1C(=O)c2ccc(C(=O)Nc3ccc4c(c3)OCO4)cc2C1=O	-9	45*	8	4	3	-1	0	-11
COc1ccc(N2CCN(C(=O)c3cc(=O)c4cc(C)cc(C)c4o3)CC2)cc1	5	80*	9	6	0	84*	-2	-16
O=C(NCc1ccc(F)cc1)c1ccc(S(=O)(=O)N2CCCCC2)cc1	14	12	30	-3	-3	.	.	.
OC(COc1ccc(Br)cc1)CN1CCN(c2ccccc2)CC1 (configuration not stated)	0	48*	8	3	-5	23	0	-12
CCN(C(=O)COC(=O)CCOc1ccc(C(C)(C)C)cc1)c1c(N)n(Cc2ccccc2)c(=O)[nH]c1=O	11	-6	.	0	.	.	.	.
COc1ccccc1N1CCN(C(=O)c2ccc(-c3ccccc3)cc2)CC1	12	74*	11	-3	0	40	-1	-9
Cc1nnsc1-c1c(C(=O)N2CCOCC2)c(C)nn1-c1ccc(Cl)cc1	10	2	11	1	4	.	.	.
O=C(c1ccc2oc(CCc3ccccc3)nc2c1)N1CCC(O)CC1	1	-2	-10	-4	-1	.	.	.
CCN1C(=O)c2ccc(C(=O)Nc3ccc4c(c3)OCO4)cc2C1=O	9	49*	6	1	-4	19	1	-15
Cc1ccc(-c2nnc(N3CCN(C(=O)COc4cccc(C)c4)CC3)c3ccccc23)cc1	12	63*	8	-1	1	32	-1	-12
